The results in this text go back to ChEMBL document CHEMBL4043097, “Synthesis and evaluation of hydroxychalcones as multifunctional non-purine xanthine oxidase inhibitors for the treatment of hyperuricemia” (Bioorg Med Chem Lett, 2017).

pIC50: −log10 of the molar value. Bounds are passed on as bounds.

A short description of data set [1]: Antioxidant activity assessed as ABTS free radical scavenging activity by measuring trolox equivalents after 6 mins. Format: functional. The gist of the method:
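ABTS radical scavenging, expressed as trolox equivalent: (mmol trolox)/(mmol tested compound).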

In data set [2] the target is T1, Xanthine dehydrogenase/oxidase (Bos taurus, UniProt P80457). Briefly: Inhibition of bovine milk xanthine oxidase pre-incubated for 30 mins followed by xanthine addition and measured every 30 secs for 5 mins by spectrophotometry.
Data set [3] can be described thus: Antioxidant activity assessed as DPPH free radical scavenging activity incubated for 30 mins at 2000 uM. The data set is classed as functional. The gist of the method:
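DPPH radical scavenging, given as percent inhibitory rate with test compound at 2000 µM.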
(In general: DPPH is a stable violet radical that fades when it is reduced.)

The test system of data set [4] is Mus musculus. Briefly: Anti-hyperuricemic activity in potassium oxonate-induced hyperuricemic Kun-Ming mouse assessed as serum uric acid level at 50 mg/kg/day, ig for 7 days and measured 1 hr post last dose (reference value: 5.89 +/- 0.36 mg/dl). The data set is classed as functional.
The nature of data set [5]: Antioxidant activity assessed as DPPH free radical scavenging activity incubated for 30 mins. The data set is classed as functional.
In data set [6] the test system is Mus musculus. Briefly: Toxicity in Kun-Ming mouse assessed as induction of body weight reduction at 5000 mg/kg, ig measured continuously for first 4 hrs and intermittently for next 24 hrs. As to conditions: in vivo, po; call rule not given here. The data set is classed as organism-based. The gist of the method:
(§1)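 Mice received a single 5,000 mg/kg dose. They were watched continuously for the first 4 h and intermittently over the next 24 h for abnormal behaviour and mortality. Water intake, food intake and body weight were tracked over the experimental period. The protocol was adapted from an earlier reported acute toxicity study.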

For data set [7], the system named is Mus musculus. Briefly: Anti-hyperuricemic activity in potassium oxonate-induced hyperuricemic Kun-Ming mouse assessed as xanthine oxidase activity per gram of protein at 10 mg/kg/day, ig for 7 days and measured 1 hr post last dose (reference value: 81.5 +/- 1.4 U/g protein). Format: functional.
Data set [8] addresses T1, Xanthine dehydrogenase/oxidase. Briefly: Mixed type inhibition of bovine milk xanthine oxidase pre-incubated for 30 mins followed by xanthine addition and measured every 30 secs for 5 mins by spectrophotometry based L-B plot analysis. The settings on record: cattle. Put shortly:
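Inhibition type from Michaelis–Menten kinetics. Initial XO velocity measured at increasing xanthine concentrations with inhibitor at 0, 25, 50 and 100 µM. Activity read as change in absorbance at 295 nm per unit time; mode assigned from overlaid Lineweaver–Burk reciprocal plots.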

Data set [9] concerns Mus musculus. Briefly: Toxicity in Kun-Ming mouse assessed as effect on water consumption at 5000 mg/kg, ig measured continuously for first 4 hrs and intermittently for next 24 hrs. As to conditions: in vivo, po. Format: organism-based. Put shortly:
as §1

Data set [10] relates to Mus musculus. Briefly: Anti-hyperuricemic activity in potassium oxonate-induced hyperuricemic Kun-Ming mouse assessed as xanthine oxidase activity per gram of protein at 50 mg/kg/day, ig for 7 days and measured 1 hr post last dose (reference value: 81.5 +/- 1.4 U/g protein). The data set is classed as functional.
Data set [11] has as its system Mus musculus. Briefly: Anti-hyperuricemic activity in potassium oxonate-induced hyperuricemic Kun-Ming mouse assessed as serum uric acid level at 10 mg/kg/day, ig for 7 days and measured 1 hr post last dose (reference value: 5.89 +/- 0.36 mg/dl). The data set is classed as functional.
The subject of data set [12] is Mus musculus. Briefly: Toxicity in Kun-Ming mouse assessed as induction of mortality at 5000 mg/kg, ig measured continuously for first 4 hrs and intermittently for next 24 hrs. Format: organism-based. As to conditions: in vivo, po. Put shortly: as §1
The subject of data set [13] is Mus musculus. Briefly: Toxicity in Kun-Ming mouse assessed as effect on food consumption at 5000 mg/kg, ig measured continuously for first 4 hrs and intermittently for next 24 hrs. Format: organism-based. As to conditions: in vivo, po. Put shortly:
as §1

Data set [14] has as its system Mus musculus. Briefly: Anti-hyperuricemic activity in potassium oxonate-induced hyperuricemic Kun-Ming mouse assessed as reduction in serum uric acid level at 10 and 50 mg/kg/day, ig for 7 days and measured 1 hr post last dose. The data set is classed as functional, organism-based.
Data set [15] addresses T1, Xanthine dehydrogenase/oxidase. Briefly: Inhibition of bovine milk xanthine oxidase at 1000 uM pre-incubated for 30 mins followed by xanthine addition and measured every 30 secs for 5 mins by spectrophotometry. As to conditions: cattle. The gist of the method: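 XO inhibition tested up to 1000 µM, the highest concentration tested; compounds precipitate above this. IC50 values from three experiments, reported as mean ± SEM.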

T1 sequence (P80457 whole entry): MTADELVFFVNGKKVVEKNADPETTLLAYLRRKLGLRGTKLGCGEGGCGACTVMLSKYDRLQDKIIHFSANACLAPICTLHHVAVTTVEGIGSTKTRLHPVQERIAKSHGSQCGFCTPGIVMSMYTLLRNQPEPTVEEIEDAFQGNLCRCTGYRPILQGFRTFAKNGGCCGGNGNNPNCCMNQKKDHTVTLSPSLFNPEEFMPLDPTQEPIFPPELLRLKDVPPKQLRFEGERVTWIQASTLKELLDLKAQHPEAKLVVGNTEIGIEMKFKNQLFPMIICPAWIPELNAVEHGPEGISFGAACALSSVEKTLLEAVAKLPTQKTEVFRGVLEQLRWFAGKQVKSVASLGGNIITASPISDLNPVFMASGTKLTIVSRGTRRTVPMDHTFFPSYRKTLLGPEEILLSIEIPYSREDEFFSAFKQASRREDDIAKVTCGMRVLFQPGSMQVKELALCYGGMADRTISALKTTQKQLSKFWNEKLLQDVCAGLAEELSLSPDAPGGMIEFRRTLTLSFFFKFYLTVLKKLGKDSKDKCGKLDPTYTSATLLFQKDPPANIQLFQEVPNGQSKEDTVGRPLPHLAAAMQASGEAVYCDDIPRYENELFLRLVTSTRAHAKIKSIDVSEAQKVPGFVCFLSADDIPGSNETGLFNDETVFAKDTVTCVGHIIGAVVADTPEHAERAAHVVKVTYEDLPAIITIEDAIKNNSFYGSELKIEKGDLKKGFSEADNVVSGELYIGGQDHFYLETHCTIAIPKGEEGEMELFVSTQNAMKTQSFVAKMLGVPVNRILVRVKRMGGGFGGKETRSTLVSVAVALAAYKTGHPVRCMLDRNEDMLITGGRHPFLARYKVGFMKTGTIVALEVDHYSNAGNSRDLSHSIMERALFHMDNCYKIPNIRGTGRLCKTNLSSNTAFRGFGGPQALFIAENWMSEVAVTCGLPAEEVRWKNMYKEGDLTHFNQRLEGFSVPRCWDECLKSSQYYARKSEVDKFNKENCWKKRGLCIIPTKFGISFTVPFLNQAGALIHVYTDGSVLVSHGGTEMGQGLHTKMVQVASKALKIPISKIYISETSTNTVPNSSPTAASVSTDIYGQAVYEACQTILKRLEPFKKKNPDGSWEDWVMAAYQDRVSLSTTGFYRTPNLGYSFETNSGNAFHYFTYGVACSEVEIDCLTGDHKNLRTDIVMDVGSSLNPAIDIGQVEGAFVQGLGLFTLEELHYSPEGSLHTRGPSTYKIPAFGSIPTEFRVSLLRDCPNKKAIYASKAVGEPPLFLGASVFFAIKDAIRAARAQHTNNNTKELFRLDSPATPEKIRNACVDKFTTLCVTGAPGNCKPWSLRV

`O=C(/C=C/c1ccccc1)c1ccccc1O` [2'-HYDROXYCHALCONE]: in data set [1], the Activity (mmolequiv/mmol) was under 0.1. The pIC50 in data set [2] was 4.15. Further, the inhibition in [3] amounted to 13.5%.

Take `O=C(/C=C/c1ccccc1O)c1ccc(O)cc1O`: the Activity is 4.5 mg/dL in the data set with Mus musculus [4]; “Non-Toxic” in the data set with Mus musculus [6]; 73.2 U/g protein with Mus musculus [7]; “Non-Toxic” in the data set on Mus musculus [9]; 64.1 U/g protein in the data set on Mus musculus [10]; 5.21 mg/dL in the data set on Mus musculus [11]. For the same compound, the values for the Activity result in the data set with Mus musculus [12], in the data set on Mus musculus [13] and in the data set on Mus musculus [14] were “Non-Toxic”, “Non-Toxic” and “Dose-dependent effect”, respectively. Also, the figures for the pIC50 in data set [5] and in data set [2] were 3.89 and 4.25, respectively. In addition, in data set [8], the “inhibition (INH)” value is reported as “Active”. The Activity (mmolequiv/mmol) in data set [1] was determined as 0.87.

On to `O=C(/C=C/c1ccccc1)c1cccc(O)c1`, for which, in [1], the Activity (mmolequiv/mmol) was under 0.1. Besides, the pIC50 in data set [2] is 3.78. Besides, the inhibition in data set [3] was determined as 11.7%.

As to `O=C(/C=C/c1cccc(O)c1)c1ccc(O)cc1O`, the Activity (mmolequiv/mmol) in data set [1] was found to be 0.45. Besides, the negative logarithm of the IC50 (pIC50) in [2] was 3.97. The inhibition in data set [3] is 38.6%.

As for `Oc1ncnc2[nH]ncc12` [ALLOPURINOL], the Activity in the data set with Mus musculus [7] was 50.9 U/g protein; with Mus musculus [11] it was 4.14 mg/dL. Moreover, the Activity (mmolequiv/mmol) in [1] is under 0.1. The inhibition in [3] was found to be 20.5%.

As for `Oc1ccc(/C=C/c2cc(O)cc(O)c2)cc1` [RESVERATROL], the pIC50 in data set [5] is 4.02. In addition, the Activity (mmolequiv/mmol) in [1] amounted to 0.65.

Regarding `O=C(/C=C/c1ccc(O)cc1)c1ccc(O)cc1` [4,4'-DIHYDROXYCHALCONE], in data set [1], the Activity (mmolequiv/mmol) was 0.43. In data set [2], this compound had a pIC50 of 3.93. Besides, the inhibition in data set [3] came to 35.9%.

For `O=C(/C=C/c1ccccc1O)c1ccccc1`, in [1], the Activity (mmolequiv/mmol) was under 0.1. The pIC50 in data set [2] was 3.84. In addition, in data set [3], the inhibition came out at 10.8%.

In the case of `O=C(/C=C/c1ccc(O)cc1O)c1ccccc1`, the “inhibition (INH)” value in data set [15] is recorded as “Not Active”. For the same compound, the Activity (mmolequiv/mmol) in data set [1] was under 0.1. Moreover, the inhibition in data set [3] was determined as 10.8%.

As to `O=C(/C=C/c1ccccc1)c1ccc(O)cc1` [4'-HYDROXYCHALCONE], the “inhibition (INH)” value in data set [15] is “Not Active”. Besides, the Activity (mmolequiv/mmol) in [1] was under 0.1. Further, the inhibition in [3] was found to be 12.5%.

In the case of `O=C(/C=C/c1ccc(O)cc1)c1ccccc1` [4-HYDROXYCHALCONE], the Activity (mmolequiv/mmol) in data set [1] is under 0.1. Moreover, in [2], the pIC50 was 3.80. Besides, the inhibition in data set [3] came to 25.7%.

Consider `O=C(/C=C/c1ccccc1)c1ccccc1` [CHALCONE], for which the “inhibition (INH)” value in data set [15] is listed as “Not Active”. In addition, the Activity (mmolequiv/mmol) in [1] is under 0.1. Moreover, the inhibition in [3] was 18.4%.

Take `O=C(/C=C/c1cccc(O)c1)c1ccccc1` [3-HYDROXY CHALCONE]: in [1], the Activity (mmolequiv/mmol) was under 0.1. The pIC50 in data set [2] was 3.64. The inhibition in data set [3] was determined as 11.3%.

For `O=C(/C=C/c1ccc(O)cc1)c1cccc(O)c1`, in [1], the Activity (mmolequiv/mmol) amounted to 0.16. For the same compound, the pIC50 in data set [2] is 3.88. Moreover, in data set [3], the inhibition came to 19.7%.

`O=C(/C=C/c1cccc(O)c1)c1ccccc1O`: the pIC50 is 3.97 in data set [5] and 4.04 in [2]. In addition, the Activity (mmolequiv/mmol) in [1] was found to be 0.93.

For `O=C(/C=C/c1ccccc1O)c1ccccc1O`, the Activity (mmolequiv/mmol) in [1] is 0.17. In [2], the negative logarithm of the IC50 (pIC50) was 4.06. For the same compound, in data set [3], the inhibition was found to be 28%.

As to `O=C(/C=C/c1ccccc1)c1ccc(O)cc1O` [2',4'-DIHYDROXYCHALCONE], the figures for the negative logarithm of the IC50 (pIC50) in data set [5] and in [2] were 3.71 and 3.97, respectively. Besides, the Activity (mmolequiv/mmol) in data set [1] was determined as 0.38.

As to `O=C(/C=C/c1ccc(O)cc1)c1ccc(O)cc1O` [ISOLIQUIRITIGENIN], the Activity with Mus musculus [4] was 4.45 mg/dL; with Mus musculus [6], “Non-Toxic”; in the data set with Mus musculus [7], 70.5 U/g protein; with Mus musculus [9], “Non-Toxic”; with Mus musculus [10], 62 U/g protein; in the data set with Mus musculus [11], 5.14 mg/dL. Also, the Activity entry with Mus musculus [12] and in the data set on Mus musculus [13] was “Non-Toxic” in each case. Also, the pIC50 in data set [5] was 3.54; in [2], 4.33. Further, the Activity (mmolequiv/mmol) in data set [1] amounted to 0.51.

`O=C(/C=C/c1cccc(O)c1)c1cccc(O)c1`: the Activity (mmolequiv/mmol) in data set [1] was determined as 0.18. For the same compound, the negative logarithm of the IC50 (pIC50) in data set [2] is 4.05. Moreover, in data set [3], the inhibition turned out to be 24.3%.

Consider `O=C(/C=C/c1ccc(O)cc1)c1ccccc1O`, for which the Activity (mmolequiv/mmol) in data set [1] was 0.24. The negative logarithm of the IC50 (pIC50) in [2] was 4.10. For the same compound, the inhibition in [3] is 23.1%.

In general, pIC50 refers to the IC50 on a negative log10 scale, so that one unit is a factor of ten. In general, inhibition refers to the drop in the measured response relative to a control, in per cent.
